# Compounds with a hit are over-represented: about 5.9% of the library has one in this group of screens.
# IDH1 R132H inh: inhibitors of human IDH1 R132H. O75874. IDH1 R132H reductase, diaphorase/resazurin fluorescence, 60 min. inhibition, % at 10 µM. 70,000 compounds, 0.18% hits; in the data active = inhibition above about 34%; inconclusive = no clear call, values can overlap the other calls; inactive = below about 11%;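 also: 0% = DMSO and 100% = no enzyme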
# Target sequence (O75874 whole entry R132H): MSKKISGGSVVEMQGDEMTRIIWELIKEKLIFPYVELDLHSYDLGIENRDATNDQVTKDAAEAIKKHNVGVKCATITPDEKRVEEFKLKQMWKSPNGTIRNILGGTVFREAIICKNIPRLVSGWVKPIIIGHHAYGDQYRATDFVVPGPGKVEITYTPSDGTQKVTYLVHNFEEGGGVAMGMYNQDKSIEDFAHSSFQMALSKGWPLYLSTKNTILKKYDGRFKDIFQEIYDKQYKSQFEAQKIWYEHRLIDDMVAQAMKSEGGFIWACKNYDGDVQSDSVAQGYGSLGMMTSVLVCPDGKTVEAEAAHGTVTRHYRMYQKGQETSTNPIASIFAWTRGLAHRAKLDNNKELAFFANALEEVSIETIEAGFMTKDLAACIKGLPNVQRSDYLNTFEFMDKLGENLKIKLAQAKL
# Pf Dd2 inh: P. falciparum Dd2 growth inhibition; SYBR Green, 72 h; stronger effect = lower value; activity change, % at 10 µM; 94,000 compounds, 2.3% hits; in the data active = activity change below about -80%; inconclusive = no clear call, values can overlap the other calls
# T cruzi growth-1: blocks T. cruzi growth in NIH3T3 culture; T. cruzi beta-gal in NIH3T3, GalScreen luminescence, 90 h; inhibition, % at 8.34 µM; 77,000 compounds, 5.9% hits; AID 624255;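 active = mean inhibition above about 93%, with at least 55% of replicates each passing it, limit read from the data, passing the limit was not always enough; inconclusive = only one of those two conditions holds; inactive = neither condition holds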
# KDM4C inh: inhibitors of human demethylase GASC-1 KDM4C; Q9H3R0; GST-KDM4C 2-372, H3K9me3 peptide, LANCE TR-FRET; inhibition, % at 12.5 µM; 96,000 compounds, 0.15% hits; AID 720574;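 active = mean replicate inhibition above about 25%, with at least 55% of replicates also reaching it, limit read from the data, passing the limit was not always enough; inconclusive = only one of those two conditions met; inactive = neither condition met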
# Target sequence (Q9H3R0 2-372 limits assumed): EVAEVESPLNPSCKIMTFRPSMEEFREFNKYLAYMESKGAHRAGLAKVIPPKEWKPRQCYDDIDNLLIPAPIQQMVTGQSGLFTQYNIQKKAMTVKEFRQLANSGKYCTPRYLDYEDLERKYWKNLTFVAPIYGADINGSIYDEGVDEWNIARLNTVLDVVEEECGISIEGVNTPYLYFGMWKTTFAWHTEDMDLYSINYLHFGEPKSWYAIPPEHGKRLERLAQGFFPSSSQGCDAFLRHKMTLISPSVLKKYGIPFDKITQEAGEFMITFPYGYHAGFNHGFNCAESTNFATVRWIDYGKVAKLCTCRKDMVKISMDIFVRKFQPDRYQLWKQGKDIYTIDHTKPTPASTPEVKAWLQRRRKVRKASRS
#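 Material: GST-tagged GASC-1 (JMJD2C) catalytic fragment, aa 2-372 / Quantity: enzyme final amount 10 nM / Medium: HEPES buffer, pH 7.5, plus ascorbate / Doses: one test concentration per compound / Incubation: 30 min reaction, 60 min detection, RT / Measured by: LANCE TR-FRET / Read-out: inhibition from TR-FRET ratio decrease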
# T cruzi growth-2: blocks T. cruzi growth in NIH3T3 host cells; shares compounds with T cruzi growth-1; T. cruzi beta-gal in NIH3T3, GalScreen luminescence, 90 h; inhibition, % at 8.35 µM; 5,600 compounds, 72% hits; AID 651739;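 active = mean replicate inhibition above about 95% and at least 55% of replicates individually reaching it, limit read from the data; inconclusive = only one of the two criteria is met; inactive = neither criterion is met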
# T cruzi growth-3: blocks T. cruzi growth in NIH3T3 host cells; shares compounds with T cruzi growth-1; T. cruzi beta-gal in NIH3T3, GalScreen luminescence, 90 h; inhibition, % at 2.09 µM; 5,600 compounds, 21% hits;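 active = mean inhibition above about 95%, with at least 55% of replicates also reaching it, limit read from the data; inconclusive = meets just one of the two conditions; inactive = meets neither condition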;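 also: plate controls were neutral control median for no effect and positive control median for full effect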
# NIH3T3 tox: NIH/3T3 (mouse) viability loss | 5,600 compounds, 14% hits | cytotoxicity (signal decrease), % at 8.35 µM | NIH/3T3 viability, CellTiter-Glo ATP luminescence, 90 h | shares compounds with T cruzi growth-1;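 active = mean signal decrease across replicates above about 35% based on untreated-well scatter, with enough replicates individually passing, limit read from the data; inconclusive = no rule stated though some were filed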;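 also: 0% = median of neutral control wells and 100% = median of positive control wells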
# 3T3 cytotox 2: kills mouse NIH/3T3 fibroblasts | AID 651744 | inhibition, % at 24.9 µM | 5,600 compounds, 56% hits | shares compounds with T cruzi growth-1 | NIH/3T3 viability, CellTiter-Glo ATP luminescence, 90 h;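 active = mean loss of cell viability signal at or above a set limit, and enough replicates individually reaching it; inconclusive = meets only the mean limit or only the replicate share; inactive = meets neither condition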;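 also: 0% = median of neutral control wells and 100% = median of positive control wells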
# * = called active by the depositor; ? = inconclusive; nt = no result shown; + = active, no number.
SMILES,IDH1 R132H inh,Pf Dd2 inh,T cruzi growth-1,KDM4C inh,T cruzi growth-2,T cruzi growth-3,NIH3T3 tox,3T3 cytotox 2
C[C@@H]1CN([C@@H](C)CO)C(=O)Cc2cc(NC(=O)Cc3ccccc3)ccc2O[C@H]1CN(C)Cc1ccc(C(=O)Nc2ccccc2N)cc1,-0.7,-16.1,nt,16.9,nt,nt,nt,nt
C[C@H](CO)N1C[C@H](C)[C@H](CN(C)C(=O)Nc2ccc(C(F)(F)F)cc2)OCCCC[C@H](C)Oc2ccc(NC(=O)c3ccccc3)cc2C1=O,nt,-82.5*,?,-1.2,105.8*,108.6*,5.7,19.4
C[C@H](CO)N1C[C@H](C)[C@@H](CN(C)C(=O)C2CCCCC2)Oc2cc(C#CCN(C)C)ccc2S1(=O)=O,nt,-18.5,nt,0.5,nt,nt,nt,nt
C[C@@H]1CCCCO[C@@H](CN(C)C(=O)Nc2cccc3ccccc23)[C@@H](C)CN([C@H](C)CO)C(=O)c2cc(NS(=O)(=O)c3ccc(Cl)cc3)ccc2O1,4.4,-57.0,31.8,-1.5,nt,nt,nt,nt
COc1ccc(S(=O)(=O)N(C)C[C@H]2Oc3ccc(NC(=O)Cc4cn(C)c5ccccc45)cc3CC(=O)N([C@@H](C)CO)C[C@@H]2C)cc1,0.2,7.9,6.6,-0.6,nt,nt,nt,nt
COc1ccccc1CNC(=O)c1cc(-c2ccccn2)nc2c(Cl)cccc12,-0.4,nt,nt,nt,nt,nt,nt,nt
CCCC#Cc1ccc2c(c1)O[C@H](CN(C)CC1CC1)[C@H](C)CN([C@H](C)CO)S2(=O)=O,-1.0,-48.1,-12.1,0.9,nt,nt,nt,nt
CC(C)CC#Cc1ccc2c(c1)O[C@H](CN(C)C(=O)c1ccccn1)[C@@H](C)CN([C@H](C)CO)S2(=O)=O,-0.5,-49.0,76.3,2.2,nt,nt,nt,nt
C[C@H](CO)N1C[C@H](C)[C@H](CN(C)S(=O)(=O)c2ccc(F)cc2)Oc2cc(-c3cccc(F)c3)ccc2S1(=O)=O,-1.3,-59.5,123.8*,0.1,98.1*,94.6,19.6,54.0*
CCOC(=O)c1ccc(NC(=O)Cn2cc([N+](=O)[O-])cn2)cc1,0.5,nt,nt,nt,nt,nt,nt,nt
O=C(C[C@H]1C[C@H]2c3cc(NS(=O)(=O)c4ccc(F)cc4)ccc3O[C@H]2[C@@H](CO)O1)NCc1ccc(Oc2ccccc2)cc1,1.3,-52.3,119.5*,-2.6,101.1*,77.3,19.7,20.5
CCNC(=O)[C@@H]1[C@@H](CO)[C@@H]2Cn3c(cccc3=O)[C@@H]2N1CC1CCCCC1,nt,nt,+,2.7,-27.1,-24.4,-4.1,-8.0
C[C@H]1CN([C@@H](C)CO)C(=O)c2cccc(NC(=O)c3nc4ccccc4s3)c2O[C@H]1CN(C)Cc1ccccc1,nt,-22.5,76.8,0.7,nt,nt,nt,nt
Cc1noc(C)c1S(=O)(=O)Nc1ccc2c(c1)C(=O)N([C@H](C)CO)C[C@H](C)[C@@H](CN(C)C(=O)Nc1ccc(C(F)(F)F)cc1)OCCCC[C@H](C)O2,9.6,-38.5,113.8*,0.3,100.5*,93.6,20.4,?
CCCC#Cc1ccc2c(c1)O[C@H](CN(C)C(=O)NCCC)[C@@H](C)CN([C@H](C)CO)S2(=O)=O,-0.3,1.2,46.7,0.1,nt,nt,nt,nt
CC=Cc1ccc2n(c1=O)C[C@@H]1[C@@H](CO)[C@H](C(=O)N3CCc4ccccc4C3)N(C(=O)C3CC3)[C@H]21 (mixture of isomers),nt,nt,106.6*,-0.2,69.3,6.6,1.6,12.3
COc1cccc(-c2ccc3c(c2)O[C@@H](CN(C)Cc2cccnc2)[C@@H](C)CN([C@H](C)CO)S3(=O)=O)c1,1.9,-25.6,91.1,-1.5,nt,nt,nt,nt
O=S(=O)(c1ccc(F)cc1)N1[C@@H]2CNC[C@H]1C2c1ccc(-c2cccnc2)cc1 (some centres not stated),nt,-9.7,nt,0.4,nt,nt,nt,nt
C[C@@H]1CN([C@@H](C)CO)C(=O)c2cc(/C=C/c3ccccc3)cnc2O[C@@H]1CN(C)C(=O)Nc1ccccc1F,1.7,-29.9,108.8*,0.0,89.4,36.4,14.5,24.3*
C[C@@H]1CN([C@H](C)CO)C(=O)c2cc(C3=CCCC3)cnc2O[C@@H]1CN(C)C(=O)Cc1ccncc1,nt,-31.3,95.8*,0.3,25.0,-13.1,-9.4,28.3*
O=C(C[C@H]1CC[C@@H]2[C@H](COC[C@@H](O)CN2Cc2cccc(Cl)c2)O1)NCC1CCCCC1,nt,nt,111.3*,0.3,50.7,-22.5,5.3,-6.4
C[C@H]1CCCCO[C@H](CN(C)S(=O)(=O)c2cccs2)[C@@H](C)CN([C@@H](C)CO)C(=O)c2cc(NS(=O)(=O)c3ccc(Cl)cc3)ccc2O1,nt,-58.3,102.8*,-0.6,106.2*,76.5,-26.9,-14.3
O=C(Nc1ccccc1)[C@@H]1[C@@H](CO)[C@@H]2Cn3c(cccc3=O)[C@H]1N2Cc1ccncc1,nt,2.3,99.7*,1.3,?,12.6,-1.4,3.5
C[C@@H]1CN([C@@H](C)CO)C(=O)c2c(c3ccccc3n2C)-c2ccccc2CO[C@H]1CN(C)C(=O)Nc1ccc2c(c1)OCO2,nt,-82.4*,105.4*,0.9,85.2,33.3,13.4,15.3
CC(C)CC#Cc1ccc2c(c1)O[C@@H](CN(C)C(=O)Cc1ccccc1)[C@@H](C)CN([C@@H](C)CO)S2(=O)=O,11.4,-42.5,125.8*,5.1,103.0*,69.3,-0.1,104.3*
SMILES,IDH1 R132H inh,Pf Dd2 inh,T cruzi growth-1,KDM4C inh,T cruzi growth-2,T cruzi growth-3,NIH3T3 tox,3T3 cytotox 2
O=C(C1CCCCC1)N1C[C@@H]2[C@H](c3ccccc31)[C@H](CO)N2Cc1ccccc1Cl,nt,-27.5,105.5*,-0.5,99.3*,14.8,20.7,-10.9
CN1c2ccc(-c3ccccc3)cc2[C@@H]2[C@@H](CCN2C(=O)Cc2ccccc2)[C@@H]1CO,nt,10.3,101.8*,-1.8,103.1*,110.8*,-14.7,105.6*
COc1ccccc1NC(=O)N[C@H]1C=C[C@H](CC(=O)NCc2ccc(Cl)c(Cl)c2)O[C@H]1CO,0.3,13.7,40.5,-0.5,nt,nt,nt,nt
C[C@@H]1CN([C@@H](C)CO)C(=O)c2cc(NS(=O)(=O)c3cn(C)cn3)ccc2O[C@@H]1CN(C)C(=O)Nc1cccc2ccccc12,0.0,-15.4,-14.1,3.6,nt,nt,nt,nt
C[C@H](O)C#Cc1ccc2c(c1)O[C@@H](CN(C)Cc1ccccn1)[C@H](C)CN([C@H](C)CO)S2(=O)=O,nt,-10.3,2.2,1.7,nt,nt,nt,nt
C[C@@H]1CN([C@@H](C)CO)C(=O)c2cc(C#Cc3cccc(F)c3)cnc2O[C@H]1CN(C)C(=O)c1ccccc1F,0.5,-76.8,110.3*,-0.9,108.8*,47.2,20.8,24.6
C[C@@H]1CCCCO[C@H](CN(C)C(=O)Nc2ccc(C(F)(F)F)cc2)[C@H](C)CN([C@@H](C)CO)C(=O)c2cc(NC(=O)Nc3ccc(C(F)(F)F)cc3)ccc2O1,nt,-54.5,116.1*,-0.8,108.0*,113.3*,0.9,-18.2
COc1ccc(NC(=O)Nc2ccc3c(c2)C(=O)N([C@H](C)CO)C[C@@H](C)[C@H](CN(C)C(=O)NC2CCCCC2)OCCCC[C@@H](C)O3)cc1,nt,-54.2,99.7*,0.5,106.9*,68.0,-24.0,-27.8

# Screening data deposited in PubChem by Broad Institute.
